Data: ChEMBL document CHEMBL1649137, “Genetic analysis of factors affecting susceptibility of Bacillus subtilis to daptomycin” (2009)
Converted amounts (≈) assume the structure as drawn.

Key:
Bacillus subtilis [1] = assay: Decrease in lmrB gene expression in Bacillus subtilis W168 by microarray analysis; assay type: functional
Summary of the method: (§1)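 W168 grown in Ca2+-supplemented Mueller-Hinton broth at 37°C to OD600 0.4, split, and one half exposed to 1 μg/ml daptomycin for 20 min. Total RNA from three biological replicates; cDNA labeled with Alexa Fluor 555/647 and co-hybridized at 42°C for 16–18 h. Genes with summed intensity <20 or SD > mean were dropped. Fold change is treated/untreated signal, from ≥6 spot measurements.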

Bacillus subtilis [2] = assay: Decrease in ypeB gene expression in Bacillus subtilis W168 by microarray analysis; assay type: functional; summary of the method: as §1
Bacillus subtilis [3] = assay: Induction of ypbG gene expression in Bacillus subtilis W168 by microarray analysis; assay type: functional; summary of the method: as §1
Bacillus subtilis [4] = assay: Decrease in ywdE gene expression in Bacillus subtilis W168 by microarray analysis; assay type: functional; summary of the method: as §1
Bacillus subtilis [5] = assay: Antibacterial activity against liar gene-deficient Bacillus subtilis W168 mutant by liquid growth inhibition assay; assay type: functional
Summary of the method: (§2)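 Daptomycin MIC by liquid growth inhibition. Overnight cultures diluted 1:100, grown to mid-log, rediluted to 5 × 10^5 CFU/ml in Mueller-Hinton broth with 50 mg/liter Ca2+. At least 10 concentrations near the predicted MIC, plus a no-drug control, added at start; 200 μl. OD600 read every 20 min for 24 h at 37°C with shaking. Inhibition: 24 h OD600 <0.05. MIC is the mode of at least triplicates.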

Bacillus subtilis [6] = assay: Antibacterial activity against mprF and pssA gene-deficient Bacillus subtilis CU1065 mutant by liquid growth inhibition assay; assay type: functional; summary of the method: as §2
Bacillus subtilis [7] = assay: Decrease in rpmB gene expression in Bacillus subtilis W168 by microarray analysis; assay type: functional; summary of the method: as §1
Bacillus subtilis [8] = assay: Antibacterial activity against Bacillus subtilis CU1065 mutant by liquid growth inhibition assay; assay type: functional; summary of the method: as §2
Bacillus subtilis [9] = assay: Antibacterial activity against pssA gene-deficient Bacillus subtilis CU1065 mutant by liquid growth inhibition assay; assay type: functional; summary of the method: as §2
Bacillus subtilis [10] = assay: Induction of liaF gene expression in Bacillus subtilis W168 by microarray analysis; assay type: functional; summary of the method: as §1
Bacillus subtilis [11] = assay: Induction of ywrE gene expression in Bacillus subtilis W168 by microarray analysis; assay type: functional
Summary of the method: (§3)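 W168 cultures in Mueller-Hinton broth with 50 mg/liter Ca2+, 37°C with shaking, grown to mid-log phase (OD600 0.4) from a 1:1,000 overnight dilution. Split: one half given 1 μg/ml daptomycin for 20 min, the other left untreated. Total RNA from three biological replicates; cDNA labeled with Alexa Fluor 555 or 647 and hybridized 16 to 18 h at 42°C. Induction = treated/untreated signal intensity, duplicate spots on three arrays.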

Bacillus subtilis [12] = assay: Antibacterial activity against liaGFSR gene-deficient Bacillus subtilis W168 mutant by liquid growth inhibition assay; assay type: functional; summary of the method: as §2
Bacillus subtilis [13] = assay: Induction of yocH gene expression in Bacillus subtilis W168 by microarray analysis; assay type: functional; summary of the method: as §1
Bacillus subtilis [14] = assay: Induction of yxjI gene expression in Bacillus subtilis W168 by microarray analysis; assay type: functional; summary of the method: as §3
Bacillus subtilis [15] = assay: Induction of yhdL gene expression in Bacillus subtilis W168 by microarray analysis; assay type: functional; summary of the method: as §1
Bacillus subtilis [16] = assay: Induction of yoeB gene expression in Bacillus subtilis W168 by microarray analysis; assay type: functional; summary of the method: as §1
Bacillus subtilis [17] = assay: Antibacterial activity against sigMWX gene-deficient Bacillus subtilis CU1065 triple mutant by liquid growth inhibition assay; assay type: functional; summary of the method: as §2
Bacillus subtilis [18] = assay: Antibacterial activity against Bacillus subtilis CU1066 with depletion in pgsA gene by liquid growth inhibition assay; assay type: functional; settings: CU1065, in the assay text read “CU1065” for “CU1066”
Summary of the method: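 Liquid growth inhibition in Mueller-Hinton broth with 50 mg/liter Ca2+. Overnight cultures diluted 1:100, grown to mid-log, rediluted to 5 × 10^5 CFU/ml, then given at least 10 daptomycin concentrations near the predicted MIC plus a drug-free control. OD600 read every 20 min for 24 h at 37°C with shaking. MIC is the mode of at least triplicates of the lowest concentration giving final OD600 <0.05.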

Bacillus subtilis [19] = assay: Induction of yhcY gene expression in Bacillus subtilis W168 by microarray analysis; assay type: functional; summary of the method: as §1
Bacillus subtilis [20] = assay: Induction of ywaC gene expression in Bacillus subtilis W168 by microarray analysis; assay type: functional; summary of the method: as §3
Bacillus subtilis [21] = assay: Induction of yuaF gene expression in Bacillus subtilis W168 by microarray analysis; assay type: functional; summary of the method: as §1
Bacillus subtilis [22] = assay: Decrease in ywhE gene expression in Bacillus subtilis W168 by microarray analysis; assay type: functional; summary of the method: as §1
Bacillus subtilis [23] = assay: Decrease in ywfB gene expression in Bacillus subtilis W168 by microarray analysis; assay type: functional; summary of the method: as §1
Bacillus subtilis [24] = assay: Antibacterial activity against liaH gene-deficient Bacillus subtilis CU1065 mutant by liquid growth inhibition assay
Bacillus subtilis [25] = assay: Induction of yqjL gene expression in Bacillus subtilis W168 by microarray analysis; assay type: functional; summary of the method: as §1
Bacillus subtilis [26] = assay: Antibacterial activity against sigW and pspA gene-deficient Bacillus subtilis CU1065 mutant by liquid growth inhibition assay; assay type: functional; summary of the method: as §2
Bacillus subtilis [27] = assay: Induction of yvrI gene expression in Bacillus subtilis W168 by microarray analysis; assay type: functional; summary of the method: as §3
Bacillus subtilis [28] = assay: Induction of murB gene expression in Bacillus subtilis W168 by microarray analysis; assay type: functional; summary of the method: as §1
Bacillus subtilis [29] = assay: Antibacterial activity against sigM gene-deficient Bacillus subtilis CU1065 mutant by liquid growth inhibition assay; assay type: functional; summary of the method: as §2
Bacillus subtilis [30] = assay: Decrease in yvcB gene expression in Bacillus subtilis W168 by microarray analysis; assay type: functional; summary of the method: as §1
Bacillus subtilis [31] = assay: Induction of yhcZ gene expression in Bacillus subtilis W168 by microarray analysis; assay type: functional; summary of the method: as §1
Bacillus subtilis [32] = assay: Antibacterial activity against ugtP gene-deficient Bacillus subtilis CU1065 mutant by liquid growth inhibition assay; assay type: functional; summary of the method: as §2
Bacillus subtilis [33] = assay: Antibacterial activity against liaIH and pspA gene-deficient Bacillus subtilis CU1065 mutant by liquid growth inhibition assay; assay type: functional; summary of the method: as §2
Bacillus subtilis [34] = assay: Antibacterial activity against des and pspA gene-deficient Bacillus subtilis W168 mutant by liquid growth inhibition assay
Bacillus subtilis [35] = assay: Decrease in ydgK gene expression in Bacillus subtilis W168 by microarray analysis; assay type: functional; summary of the method: as §1
Bacillus subtilis [36] = assay: Induction of sigM gene expression in Bacillus subtilis W168 by microarray analysis; assay type: functional; summary of the method: as §1
Bacillus subtilis [37] = assay: Antibacterial activity against liaH, pspA and sigW gene-deficient Bacillus subtilis CU1065 mutant by liquid growth inhibition assay; assay type: functional; summary of the method: as §2
Bacillus subtilis [38] = assay: Antibacterial activity against sigXM and liaIH gene-deficient Bacillus subtilis CU1065 mutant by liquid growth inhibition assay; assay type: functional; summary of the method: as §2
Bacillus subtilis [39] = assay: Antibacterial activity against sigXW gene-deficient Bacillus subtilis CU1065 double mutant by liquid growth inhibition assay; assay type: functional; summary of the method: as §2
Bacillus subtilis [40] = assay: Antibacterial activity against Bacillus subtilis W168 mutant by liquid growth inhibition assay; assay type: functional; summary of the method: as §2
Bacillus subtilis [41] = assay: Induction of murG gene expression in Bacillus subtilis W168 by microarray analysis; assay type: functional; summary of the method: as §1
Bacillus subtilis [42] = assay: Induction of ydaH gene expression in Bacillus subtilis W168 by microarray analysis; assay type: functional; summary of the method: as §1
Bacillus subtilis [43] = assay: Decrease in yvzC gene expression in Bacillus subtilis W168 by microarray analysis; assay type: functional; summary of the method: as §1
Bacillus subtilis [44] = assay: Induction of liaI gene expression in Bacillus subtilis W168 by microarray analysis; assay type: functional; summary of the method: as §1
Bacillus subtilis [45] = assay: Decrease in yxeQ gene expression in Bacillus subtilis W168 by microarray analysis; assay type: functional; summary of the method: as §1
Bacillus subtilis [46] = assay: Decrease in yknU gene expression in Bacillus subtilis W168 by microarray analysis; assay type: functional; summary of the method: as §1
Bacillus subtilis [47] = assay: Antibacterial activity against liaH and yhcYZ gene-deficient Bacillus subtilis W168 mutant by liquid growth inhibition assay; assay type: functional; summary of the method: as §2
Bacillus subtilis [48] = assay: Antibacterial activity against Bacillus subtilis CU1065 mutant with mprF gene overexpression by liquid growth inhibition assay; assay type: functional; summary of the method: as §2
Bacillus subtilis [49] = assay: Decrease in ywdD gene expression in Bacillus subtilis W168 by microarray analysis; assay type: functional; summary of the method: as §1

CCCCCCCCCC(=O)N[C@@H](Cc1c[nH]c2ccccc12)C(=O)N[C@H](CC(N)=O)C(=O)N[C@@H](CC(=O)O)C(=O)N[C@@H]1C(=O)NCC(=O)N[C@@H](CCCN)C(=O)N[C@@H](CC(=O)O)C(=O)N[C@H](C)C(=O)N[C@@H](CC(=O)O)C(=O)NCC(=O)N[C@H](CO)C(=O)N[C@@H]([C@H](C)CC(=O)O)C(=O)N[C@@H](CC(=O)c2ccccc2N)C(=O)O[C@@H]1C
fold change (FC) (Bacillus subtilis [1]): 0.5 | fold change (FC) (Bacillus subtilis [2]): 3.1 | fold change (FC) (Bacillus subtilis [3]): 3.6 | fold change (FC) (Bacillus subtilis [4]): 9.9 | MIC (Bacillus subtilis [5]): 0.5 µg/mL (≈ 0.309 µM) | MIC (Bacillus subtilis [6]): 0.9 µg/mL (≈ 0.555 µM) | fold change (FC) (Bacillus subtilis [7]): 0.5 | MIC (Bacillus subtilis [8]): 1 µg/mL (≈ 0.617 µM) | MIC (Bacillus subtilis [9]): 1 µg/mL (≈ 0.617 µM) | fold change (FC) (Bacillus subtilis [10]): 149 | fold change (FC) (Bacillus subtilis [11]): 2.1 | MIC (Bacillus subtilis [12]): 0.5 µg/mL (≈ 0.309 µM) | fold change (FC) (Bacillus subtilis [13]): 0.5 | fold change (FC) (Bacillus subtilis [14]): 2.1 | fold change (FC) (Bacillus subtilis [15]): 2.5 | fold change (FC) (Bacillus subtilis [16]): 2.1 | MIC (Bacillus subtilis [17]): 0.6 µg/mL (≈ 0.37 µM) | MIC (Bacillus subtilis [18]): 8 µg/mL (≈ 4.94 µM) | fold change (FC) (Bacillus subtilis [19]): 3.3 | fold change (FC) (Bacillus subtilis [20]): 3.5 | fold change (FC) (Bacillus subtilis [21]): 4.8 | fold change (FC) (Bacillus subtilis [22]): 0.4 | fold change (FC) (Bacillus subtilis [23]): 7.9 | MIC (Bacillus subtilis [24]): 0.4 µg/mL (≈ 0.247 µM) | fold change (FC) (Bacillus subtilis [25]): 7.8 | MIC (Bacillus subtilis [26]): 0.8 µg/mL (≈ 0.494 µM) | fold change (FC) (Bacillus subtilis [27]): 574 | fold change (FC) (Bacillus subtilis [28]): 2 | MIC (Bacillus subtilis [29]): 0.8 µg/mL (≈ 0.494 µM) | fold change (FC) (Bacillus subtilis [30]): 27 | fold change (FC) (Bacillus subtilis [31]): 2.2 | MIC (Bacillus subtilis [32]): 0.9 µg/mL (≈ 0.555 µM) | MIC (Bacillus subtilis [33]): 0.2 µg/mL (≈ 0.123 µM) | MIC (Bacillus subtilis [34]): 0.9 µg/mL (≈ 0.555 µM) | fold change (FC) (Bacillus subtilis [35]): 0.5 | fold change (FC) (Bacillus subtilis [36]): 2.1 | MIC (Bacillus subtilis [37]): 0.2 µg/mL (≈ 0.123 µM) | MIC (Bacillus subtilis [38]): 0.2 µg/mL (≈ 0.123 µM) | MIC (Bacillus subtilis [39]): 0.9 µg/mL (≈ 0.555 µM) | MIC (Bacillus subtilis [40]): 1 µg/mL (≈ 0.617 µM) | fold change (FC) (Bacillus subtilis [41]): 2.4 | fold change (FC) (Bacillus subtilis [42]): 6.2 | fold change (FC) (Bacillus subtilis [43]): 26 | fold change (FC) (Bacillus subtilis [44]): 1294 | fold change (FC) (Bacillus subtilis [45]): 0.5 | fold change (FC) (Bacillus subtilis [46]): 7.8 | MIC (Bacillus subtilis [47]): 0.2 µg/mL (≈ 0.123 µM) | MIC (Bacillus subtilis [48]): 1.3 µg/mL (≈ 0.802 µM) | fold change (FC) (Bacillus subtilis [49]): 5.3
